A selection: hits, their analogues and other compounds. The true share with any hit is near 2.5%.
TDP2 absorb: blocks human TDP2 phosphodiesterase activity; hit rate 0.34% among 370,000; inhibition, % at 12.8 µM; recombinant TDP2, T5PNP hydrolysis, p-nitrophenol absorbance 415 nm;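 active = inhibition above the mean of all tested compounds plus 3 SD, set per campaign, cut at about 25% in these data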;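 note: 0% = DMSO with enzyme and 100% = buffer with substrate but no TDP2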
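Assay system: recombinant human TDP2 / Reagent: T5PNP substrate at 5 mM, a TopII-DNA adduct mimic / Measured by: epi absorbance from released p-nitrophenol / Evaluation: % inhibition relative to enzyme-containing and enzyme-free wells / Control set: enzyme-free and DMSO wells / Replicates: each compound tested once, singlicate / Schedule: enzyme reaction with compound for 2 h at 37 °C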
PRMT1 inh: blocks human protein arginine methyltransferase 1; inhibition, % at 2.79 µM; recombinant PRMT1, activity-based probe fluorescence polarization; AID 652257; hit rate 1.3% among 370,000;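 active = inhibition above about 21% made by adding two undisclosed values, limit read from the data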
CTSL1 counter: cathepsin L1 inhibition, PFM18AAP counter-screen; recombinant F. hepatica cathepsin L1, Z-Leu-Arg-MCA fluorescence; inhibition, % at 5.96 µM; hit rate 0.49% among 300,000; AID 1906;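 active = inhibition above the mean of all tested compounds plus 3 SD, set per screening campaign, cut at about 17% in these data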;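 note: 0% = plate median of test compound wells and 100% = 1 µM Z-Phe-Ala-diazomethylketone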
PAD4 FP inh: inhibitors of human PAD4. Q9UM07. AID 485272. recombinant PAD4, RCA probe fluorescence polarization. inhibition, % at 6.36 µM. hit rate 0.41% among 330,000;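 active = percent inhibition above a cutoff equal to the mean of all tested compounds plus 3 SD, cut at about 15% in these data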;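 note: 0% = PAD4 with RCA probe and DMSO and 100% = probe without PAD4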
Target sequence (Q9UM07 whole entry, looked up): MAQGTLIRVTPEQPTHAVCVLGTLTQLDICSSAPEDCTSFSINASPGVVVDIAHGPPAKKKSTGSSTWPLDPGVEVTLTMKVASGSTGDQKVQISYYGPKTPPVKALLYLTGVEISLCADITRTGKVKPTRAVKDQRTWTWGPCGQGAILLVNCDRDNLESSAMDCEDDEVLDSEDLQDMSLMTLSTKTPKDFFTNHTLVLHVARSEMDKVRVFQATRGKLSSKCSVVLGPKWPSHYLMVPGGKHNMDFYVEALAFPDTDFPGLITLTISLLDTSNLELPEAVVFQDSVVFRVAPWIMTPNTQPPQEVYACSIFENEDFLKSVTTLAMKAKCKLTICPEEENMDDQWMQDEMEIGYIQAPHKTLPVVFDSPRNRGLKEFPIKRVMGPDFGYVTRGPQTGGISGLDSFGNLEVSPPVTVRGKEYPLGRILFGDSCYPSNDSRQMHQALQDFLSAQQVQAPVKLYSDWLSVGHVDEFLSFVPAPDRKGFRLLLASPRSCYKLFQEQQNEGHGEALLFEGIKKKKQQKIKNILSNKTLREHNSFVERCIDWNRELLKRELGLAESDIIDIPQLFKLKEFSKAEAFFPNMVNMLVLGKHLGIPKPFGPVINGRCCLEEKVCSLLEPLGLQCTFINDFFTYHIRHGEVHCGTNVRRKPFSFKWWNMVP
GSTO1 inh: GSTO1 inhibition, counter-screen for RBBP9 inhibitors; P78417; recombinant GSTO1, activity-based probe fluorescence polarization; inhibition, % at 5.96 µM; hit rate 1.1% among 300,000; AID 1974;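 active = inhibition above the campaign mean inhibition plus 3 SD, cut at about 35% in these data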;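 note: 0% = GSTO1-1 with DMSO and 100% = wells lacking GSTO1-1 enzyme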
PRMT1 confirm: confirmation of human PRMT1 inhibitors. shares compounds with PRMT1 inh. recombinant His-PRMT1, activity-based probe fluorescence polarization. inhibition, % at 2.79 µM. hit rate 42% among 3,300. AID 687036;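 active = mean inhibition across replicates above the hit cutoff derived for the earlier primary screen, cut at about 22% in these data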
* = called active by the depositor; . = not tested or not shown.

SMILES	TDP2 absorb	PRMT1 inh	CTSL1 counter	PAD4 FP inh	GSTO1 inh	PRMT1 confirm
CC(C)(C)c1ccc(-c2nnc(SCC3CCCCO3)n2-c2ccc(Cl)cc2)cc1 (centres undefined)	13	-2	.	.	.	.
O=C(CSc1ccc(-c2ccco2)nn1)c1cccc([N+](=O)[O-])c1	-9	31*	3	0	12	4
CCCCCCn1c(-c2cccs2)n[nH]c1=S	-11	41*	-4	-2	-7	5
COC(=O)[C@@]1(OC(C)=O)CC(OC(C)=O)[C@H](OC(C)=O)[C@H](OC(C)=O)C1Br (some centres undefined)	7	1	.	.	.	.
Cc1ccc(OCc2nnc(SCC(=O)Nc3ncc(C)s3)o2)cc1	3	30*	-1	-1	28	2
CCOc1cccc(N2C(=O)CC(NCc3ccc(S(N)(=O)=O)cc3)C2=O)c1 (centres undefined)	-18	46*	1	1	-5	-1
Brc1ccc(-c2nn3c(-c4ccco4)nnc3s2)o1	-6	53*	1	0	-6	15
O=C(/C=C/c1ccc(-c2ccccc2)cc1)NC1=NCCS1	9	-2	.	.	.	.
O=C(c1ccc(C#Cc2ccccc2)cc1)N1CCC(O)CC1	9	4	.	.	.	.
N#Cc1ccc(N=c2ssnc2Cl)cc1	3	91*	1	0	3	97*
C=CCn1c(SCC(=O)NCC2CCCO2)nc2scc(-c3ccc(OC)cc3)c2c1=O (centres undefined)	5	4	4	-5	-2	.
Cc1ccc(-c2nn(-c3cccc(F)c3)cc2CN(Cc2nccn2C)C(C)C)o1	-10	41*	-1	-9	-4	1
COc1ccc(N/C=C2\CCOC2=O)cc1	-2	1	2	-3	-2	.
CC(=O)Nc1ccc(C(=O)NCCCSc2ccccc2)cc1	2	-2	1	1	4	.
Nc1c(C(=O)c2ccccc2)sc2nsc(SCCN3CCCC3)c12	3	27*	3	6	-15	12
CCOc1ccc(N(CC(=O)Nc2c(C)n(C)n(-c3ccccc3)c2=O)S(=O)(=O)c2cccc3cccnc23)cc1	-8	11	.	.	.	.
O=C(Nc1ccc(F)cc1Cl)C1CCCN1S(=O)(=O)c1cccc2cccnc12 (centres undefined)	1	-3	.	.	.	.
COC(=O)c1ccc(CCc2cc(O)c(Br)cc2O)cc1	-9	103*	.	.	.	72*
CC(=O)O[C@H]1C=C[C@@H](C#Cc2ccc(C(C)(C)C)cc2)O[C@@H]1COC(=O)Nc1ccccc1	-3	7	.	.	.	.
O=C(COC(=O)/C=C/c1ccc([N+](=O)[O-])cc1)Nc1ccc(F)cc1	-8	-1	.	0	.	.
S=C(Nc1ccc(Br)cc1)OCCN1CCCC12CCC(c1ccccc1)CC2 (centres undefined)	0	52*	.	.	.	56*
CCOC(=O)CSC1=C(C#N)C(=O)NC(c2ccc(OC)cc2)S1 (centres undefined)	-19	35*	5	-3	6	7
Cc1ccc(C2c3sc(=O)[nH]c3SC3C4CC(C5C(=O)N(C(C)C(=O)O)C(=O)C45)C23)cc1 (centres undefined)	1	59*	-1	9	-1	20
CC(=NNC(=S)N1CC2CCC(CC2)C1)c1cnccn1	15	25*	.	.	.	2
Cc1cc2c(=O)n(Cc3ccco3)c(SCC(=O)NCc3ccco3)nc2s1	-4	58*	2	-3	-11	18
SMILES	TDP2 absorb	PRMT1 inh	CTSL1 counter	PAD4 FP inh	GSTO1 inh	PRMT1 confirm
COCCNC(=O)c1c(N)[nH]c(C(=O)c2ccc(Br)cc2)c1-c1c(OC)ccc2ccccc12	-2	1	.	.	.	.
C=CC[C@@]1(c2ccc(Br)cc2OC)Oc2ccccc2-c2nccnc21	1	1	.	.	.	.
Clc1ccc(N=c2ssnc2Cl)cc1	8	73*	2	-8	3	93*
Cc1ccc(S(=O)(=O)N(CC(=O)NC2CCC(C)CC2)c2cc(C)cc(C)c2)cc1 (centres undefined)	9	-3	.	.	.	.
CN(C)c1ccc(C2NCCS2)cc1 (centres undefined)	-7	35*	4	-1	4	34*
COC(=O)[C@]12C[C@H](CC(=O)NCCCCc3ccccc3)C(=O)N(CCC3=CCCCC3)C1=C[C@H](COCc1ccccc1)O[C@@H]2C	-3	-2	.	.	.	.
O=C(O)c1ccccc1SC1CC(=O)N(c2cccc3ccccc23)C1=O (centres undefined)	0	84*	.	.	.	51*
O=C(CSc1ncn[nH]1)c1cccc([N+](=O)[O-])c1	7	32*	-2	4	5	25*
CCN(CC)S(=O)(=O)c1cccc(C(=O)N/N=C/c2cc(OC)c(O)c(OC)c2)c1	6	-1	-4	2	0	.
CCN(CC)c1cc2nonc2c2nonc12	-9	3	0	-1	3	.
CCC1CCc2c(c3ccccc3[nH]c2=O)O1 (centres undefined)	5	0	-5	-1	5	.
CCN(CC)S(=O)(=O)c1cccc(-c2n[nH]c(=S)n2/N=C/c2ccc(OC)cc2)c1	4	59*	4	2	5	30*
CN(C)c1ccc(N=Cc2nc(-c3ccccc3)oc2OC(=O)c2ccccc2)cc1	3	-3	8	-3	2	.
O=C(NCC(=O)N(c1ccc(F)cc1)C(C(=O)NC1CCCCC1)c1cccnc1)c1ccco1 (centres undefined)	1	0	-8	-2	-2	.
CCOC(=O)C1=C(C)Nc2ccccc2S1	17	31*	-1	1	5	17
C/C(=C/c1nc(N)n(Cc2ccccc2)c1Cc1ccccc1)Cn1[nH]c(=O)n(-c2ccccc2)c1=O	0	1	.	.	.	.
CCCC(C(=O)Nc1ccc(C)c(S(=O)(=O)N2CCOCC2)c1)c1ccccc1 (centres undefined)	-4	-10	-3	0	-6	.
COC(=O)[C@]1(CNC(=O)c2cc(F)ccc2F)CC(=O)N(C)[C@@H]1c1ccccc1	2	-7	.	.	.	.
Cc1ccccc1OCC(=O)N/N=C/c1ccc([N+](=O)[O-])o1	-9	9	3	-8	15	.
O=C(CN1C(=O)S/C(=C\c2cccs2)C1=O)Nc1ccc(O)cc1C(=O)O	-22	32*	7	5	15	4
Clc1ccc(OCc2nn3c(C4CCCCC4)nnc3s2)cc1	-5	27*	3	-6	3	1
COc1ccc(C2c3sc(=O)[nH]c3SC3C(=O)N(c4ccccc4)C(=O)C32)cc1 (centres undefined)	-11	27*	-1	-5	5	1
